Columns and labels:
A2A = settings: cited from earlier work
[1] = normal rats; cited from earlier work
adenosine A2A = adenosine A2A (Rattus norvegicus, UniProt P30543); experiment: In vitro autoradiography of rat brain slices; format: binding; settings: 90 min incubation, 2.3 MBq tracer, phosphor imaging
A2A receptor [2] = target: T1, A2A receptor (Rattus norvegicus, UniProt P30543); experiment: Ex vivo brain autoradiography / in vivo blocking; settings: 30 min after i.v. injection of 12.9 MBq, 50 µm slices
[3] = In vivo biodistribution in normal rats; design: species or system rat
Method in brief: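 Non-lesioned male SD rats received ~11.1 MBq (300 µCi)/rat radiotracer i.v. in saline. They were killed by CO2 asphyxiation at 30 (n = 4), 60 (n = 4) or 120 min (n = 6). Brain, blood and other tissues were wet-weighed and gamma-counted, and uptake was expressed as %ID/g. Data are mean ± SEM, with means compared by 1-way ANOVA.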

A2A receptor [4] = target: T1, A2A receptor; experiment: PET kinetic experiment in normal rats; format: in vivo
Method in brief: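 Unlesioned male SD rats, age-matched to 13–14-week lesioned rats, were imaged on an Inveon microPET under isoflurane (2–3% v/v in O2). Each received […]/rat radiotracer i.v. in saline, followed by a 30 min list-mode emission scan. Caudate-putamen ROI mean pixel values were converted to counts/g/min (1 g/mL density) and divided by injected dose to give %ID/g, reported as mean ± SEM.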

A2A receptor [5] = target: T1, A2A receptor; experiment: PET kinetic experiment in unilaterally 6-OHDA-lesioned rats; format: in vivo
[6] = In vitro metabolism in cryopreserved rat hepatocytes; format: in vitro ADME; settings: rat hepatocyte incubation

T1 sequence (P30543 whole entry): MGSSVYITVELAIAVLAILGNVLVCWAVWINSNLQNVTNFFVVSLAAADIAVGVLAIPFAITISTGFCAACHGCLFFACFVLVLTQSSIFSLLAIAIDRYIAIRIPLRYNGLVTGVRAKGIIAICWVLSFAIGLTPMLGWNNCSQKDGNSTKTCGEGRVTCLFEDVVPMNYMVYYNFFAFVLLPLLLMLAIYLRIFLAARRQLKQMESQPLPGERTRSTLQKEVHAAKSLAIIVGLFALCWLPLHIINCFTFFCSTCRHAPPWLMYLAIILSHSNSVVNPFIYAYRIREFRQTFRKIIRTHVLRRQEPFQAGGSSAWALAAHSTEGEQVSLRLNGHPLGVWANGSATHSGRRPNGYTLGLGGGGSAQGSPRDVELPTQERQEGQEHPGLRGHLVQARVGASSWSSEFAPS
Sequence of adenosine A2A (P30543 whole entry): as above

Q: For Nc1nc2c(cnn2CCCc2ccc(OCCF)cc2)c2nc(-c3ccco3)nn12 [MRS5425, 7-(3-(4-(2-fluoroethoxy)phenyl)propyl)-2-(furan-2-yl)-7H-pyrazolo[4,3-e][1,2,4]triazolo[1,5-c]pyrimidin-5-amine], which “selectivity over A1 and A3” value (A2A; A2A versus A1 and A3) is on record?
A: Its value is 1000 fold.

Q: What about the Ki (A2A; read-out: Ki for A2A) of the same compound?
A: The Ki was 12.4 nM.

Q: For [11CH3]Oc1ccc(CCCn2ncc3c2nc(N)n2nc(-c4ccco4)nc32)cc1 [[^11C]-SCH442416], which “time of maximum radioactivity accumulation in striatum” value [1] is on record?
A: The value was 5 min.

Q: And the “time to reach 50% of peak striatal %ID/g” value [1]?
A: The value was no more than 25 min.

Q: And the “time to reach lowest striatal %ID/g” value [1]?
A: Its value is no more than 60 min.

Q: Which “radioactivity binding on coronal brain slices” value (adenosine A2A) does the source give for Nc1nc2c(cnn2CCCc2ccc(OCC[18F])cc2)c2nc(-c3ccco3)nn12 [[^18F]-MRS5425, 7-(3-(4-(2-[^18F]fluoroethoxy)phenyl)propyl)-2-(furan-2-yl)-7H-pyrazolo[4,3-e][1,2,4]triazolo[1,5-c]pyrimidin-5-amine] here?
A: Its value is “radioactivity binding (dark area in Fig 1 b) in the caudate-putamen (striatum) nucleus bilaterally”.

Q: And the “ex vivo radioactivity binding in brain slices” value (A2A receptor [2])?
A: Its value is “radioactivity binding in the striatal region bilaterally”.

Q: And the “primary accumulation (tissues)” value ([3]; 30, 60, 120 min biodistribution)?
A: The value was “intestine and urine”.

Q: And the uptake in striatum ([3]; 30 min after i.v. injection, n = 4, mean ± SEM)?
A: Its uptake in striatum is 0.25 ± 0.09 %ID/g.

Q: And the uptake in striatum ([3]; 60 min after i.v. injection, n = 4, mean ± SEM)?
A: Its uptake in striatum is 0.35 ± 0.10 %ID/g.

Q: And the uptake in striatum ([3]; 120 min after i.v. injection, n = 6, mean ± SEM)?
A: The uptake in striatum was 0.13 ± 0.03 %ID/g.

Q: What about the “uptake in striatum compared to blood” value ([3]; at 30 and 60 min) of the same compound?
A: The value was ~ 2 fold.

Q: What about the “bone uptake in imaging studies” value (A2A receptor [4]; PET imaging in rats, marker of defluorination) of the same compound?
A: The value was “not observed”.

Q: What about the “plateau of striatal %ID/g held until” value (A2A receptor [4]; normal rats) of the same compound?
A: The value was 3.5 min.

Q: And the “striatal uptake versus cortical and other regions” value (A2A receptor [4]; normal rats, PET images)?
A: The value was “significantly higher uptake”.

Q: What about the “time of decline to 75% of peak %ID/g” value (A2A receptor [4]; normal rats, striatum TAC) of the same compound?
A: The value was “about 6 min”.

Q: What about the “time of maximum striatal ROI-derived %ID/g” value (A2A receptor [4]; normal rats, striatum TAC) of the same compound?
A: The value was 90 s.

Q: What about the “plateau maintained after maximum” value (A2A receptor [4]; normal rats, striatum TAC, additional time after 90 sec) of the same compound?
A: Its value is 2 min.

Q: What about the “%ID/g values compared with [11C]-SCH442416 in monkeys” value (A2A receptor [4]; rat striatum versus 0.035 %ID/mL in monkeys) of the same compound?
A: The value was ~ 20 fold.

Q: What about the “plateau of striatal %ID/g held until” value (A2A receptor [5]; 6-OHDA rats) of the same compound?
A: The value was 4.5 min.

Q: What about the “plateau maintained after peak” value (A2A receptor [5]; 6-OHDA-lesioned rats, saline) of the same compound?
A: Its value is “about 3 min”.

Q: What about the “time of peak baseline striatal %ID/g” value (A2A receptor [5]; 6-OHDA-lesioned rats, saline, both lesioned and intact sides) of the same compound?
A: Its value is 90 s.

Q: And the “%ID/g in lesioned side compared to intact side” value (A2A receptor [5]; saline baseline, after plateau to 30 min, p < 0.05)?
A: Its value is “significantly higher”.

Q: And the defluorination [6]?
A: The defluorination was “evidence for defluorination”.

Q: And the metabolite observed ([6]; HPLC-MS, m/z +16, believed N-oxidation)?
A: Its metabolite observed is “a major fluorine-containing metabolite”.
